Reference: ChEMBL document CHEMBL1143425, “Paradoxical growth effect of caspofungin observed on biofilms and planktonic cells of five different Candida species” (2007)
Values after ≈ are worked out from the molar mass of the structure shown. Active and inactive are the calls of the source.

Assays:
Candida metapsilosis [1] = test: Effect on morphology in Candida metapsilosis grown as biofilm assessed as inhibition of hyphae and pseudohyphae at 16 ug/ml after 48 hrs; type: functional, organism-based
How it was run: (§1)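 Biofilms formed in RPMI 1640 wells were exposed to caspofungin for 48 h and compared with drug-free control wells. Wells were examined in the plate under an inverted light microscope at ×200 and photographed.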

Candida tropicalis [2] = test: Antimicrobial activity against Candida tropicalis BR-A18 grown as biofilm after 48 hrs by XTT reduction assay; type: functional
How it was run: (§2)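 Clinical isolates were grown overnight (18 h, 35°C, 120 rpm) in RPMI 1640 with MOPS, pH 7.0, then washed and set to ~1 × 10^7 cells/ml. Cells attached for 1.5 h at 37°C, 75 rpm, then biofilms grew 24 h. Caspofungin was given as doubling dilutions of 2–1,024 μg/ml for 48 h at 35°C, 75 rpm. Read-out was XTT-menadione in PBS, 1 h at 35°C in the dark, A490, cell-free blank subtracted. MIC was a 50% drop in activity versus drug-free; PG was >50% of control above MIC. Run in duplicate.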

Candida parapsilosis [3] = test: Antimicrobial activity against Candida parapsilosis BR-A28 grown as planktonic cell assessed as paradoxical growth after 48 hrs by XTT reduction assay; type: functional, organism-based
How it was run: (§3)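 Planktonic broth microdilution followed CLSI M27-A2, with caspofungin dissolved in water. After 48 h, XTT-menadione was added to each well and plates were incubated 1 h at 35°C in the dark. Cells were pelleted by centrifugation and the supernatant was read at 490 nm. MIC was the lowest concentration giving a 50% drop in metabolic activity versus the drug-free control. PG was ≥20% of drug-free activity above the MIC.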

Candida parapsilosis [4] = test: Antimicrobial activity against Candida parapsilosis BR-A28 grown as biofilm after 48 hrs by XTT reduction assay; type: functional; conditions: Lodderomyces parapsilosis
How it was run: (§4)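 Isolates were grown on Sabouraud agar (30°C, 24 h), then overnight in RPMI 1640 with MOPS, pH 7.0, at 35°C with shaking. Cells were washed and set to ~1 × 10^7 cells/ml, attached 1.5 h at 37°C, and grown 24 h. Biofilms were then exposed to caspofungin in 10 twofold dilutions (2–1,024 μg/ml) for 48 h at 35°C with shaking. Read-out was XTT-menadione, 1 h, 35°C, dark, A490, cell-free blank subtracted. MIC was the 50% drop in activity versus drug-free control. Tested in duplicate.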

Candida orthopsilosis [5] = test: Antimicrobial activity against Candida orthopsilosis BR-A36 grown as planktonic cell assessed as paradoxical growth after 48 hrs by XTT reduction assay; type: functional, organism-based
How it was run: (§5)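 Planktonic cells were tested by CLSI M27-A2 broth microdilution with caspofungin in water, incubated 48 h. XTT-menadione was added to each well, plates were held 1 h at 35°C in the dark and centrifuged, and supernatant absorbance was read at 490 nm. MIC was defined as 50% decrease in metabolic activity versus drug-free control. PG was defined as ≥20% of control activity at concentrations above MIC.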

Candida metapsilosis [6] = test: Antimicrobial activity against Candida metapsilosis BR-A44 grown as biofilm after 48 hrs by XTT reduction assay; type: functional; conditions: Lodderomyces metapsilosis
How it was run: (§6)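 Sabouraud-grown cells were shaken overnight (18 h, 120 rpm, 35°C) in RPMI 1640 with MOPS at pH 7.0, then washed and set at ~1 × 10^7 cells/ml. Attachment lasted 1.5 h at 37°C, and growth ran 24 h before challenge. Caspofungin was added in RPMI at 2–1,024 μg/ml (10 doublings) for 48 h at 35°C with shaking. XTT-menadione was read at 490 nm after 1 h at 35°C in the dark, with blank wells subtracted. MIC was taken as 50% reduction versus drug-free wells, and PG as >50% of control above MIC. Assays were run in duplicate.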

Candida orthopsilosis [7] = test: Effect on morphology in Candida orthopsilosis grown as biofilm assessed as inhibition of hyphae and pseudohyphae at 32 ug/ml after 48 hrs; type: functional, organism-based; how it was run: as §1
Candida albicans [8] = test: Effect on morphology in Candida albicans grown as planktonic cells assessed as rounding and clumping at 16 ug/ml after 48 hrs; type: functional, organism-based
How it was run: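 Cells were taken from caspofungin-containing and drug-free wells of the planktonic broth microdilution test after 48 h. They were examined by light microscopy at ×400.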

Candida tropicalis [9] = test: Antimicrobial activity against Candida tropicalis BR-A9 grown as planktonic cell assessed as concentration producing paradoxical growth after 48 hrs by XTT reduction assay; type: functional; how it was run: as §3
Candida orthopsilosis [10] = test: Antimicrobial activity against Candida orthopsilosis BR-A35 grown as biofilm after 48 hrs by XTT reduction assay; type: functional; conditions: Lodderomyces orthopsilosis; how it was run: as §4
Candida albicans [11] = test: Antimicrobial activity against Candida albicans BR-A1 grown as planktonic cell after 48 hrs by XTT reduction assay; type: functional
How it was run: (§7)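 Planktonic broth microdilution followed CLSI M27-A2, with caspofungin dissolved in water. After 48 h, XTT-menadione was added to the wells and plates were kept 1 h at 35°C in the dark. Plates were then centrifuged and supernatant A490 was read. MIC was the lowest concentration giving a 50% decrease in metabolic activity versus drug-free control. Paradoxical growth was defined as ≥20% of control activity above the MIC.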

Candida albicans [12] = test: Antimicrobial activity against Candida albicans BR-A4 grown as biofilm after 48 hrs by XTT reduction assay; type: functional; how it was run: as §4
Candida parapsilosis [13] = test: Antimicrobial activity against Candida parapsilosis BR-A29 grown as planktonic cell after 48 hrs by XTT reduction assay; type: functional; conditions: Lodderomyces parapsilosis; how it was run: as §7
Candida tropicalis [14] = test: Antimicrobial activity against Candida tropicalis BR-A14 grown as biofilm after 48 hrs by XTT reduction assay; type: functional; how it was run: as §2
Candida parapsilosis [15] = test: Antimicrobial activity against Candida parapsilosis BR-A26 grown as biofilm assessed as paradoxical growth after 48 hrs by XTT reduction assay; type: functional, organism-based; how it was run: as §2
Candida albicans [16] = test: Antimicrobial activity against Candida albicans BR-A2 grown as planktonic cell assessed as concentration producing paradoxical growth after 48 hrs by XTT reduction assay; type: functional; how it was run: as §5
Candida parapsilosis [17] = test: Antimicrobial activity against Candida parapsilosis BR-A31 grown as planktonic cell after 48 hrs by XTT reduction assay; type: functional; conditions: Lodderomyces parapsilosis; how it was run: as §7
Candida orthopsilosis [18] = test: Antimicrobial activity against Candida orthopsilosis BR-A33 grown as biofilm after 48 hrs by XTT reduction assay; type: functional; conditions: Lodderomyces orthopsilosis; how it was run: as §4
Candida metapsilosis [19] = test: Antimicrobial activity against Candida metapsilosis BR-A42 grown as biofilm after 48 hrs by XTT reduction assay; type: functional; conditions: Lodderomyces metapsilosis; how it was run: as §6
Candida metapsilosis [20] = test: Antimicrobial activity against Candida metapsilosis BR-A43 grown as planktonic cell assessed as paradoxical growth after 48 hrs by XTT reduction assay; type: functional, organism-based; how it was run: as §5
Candida metapsilosis [21] = test: Antimicrobial activity against Candida metapsilosis BR-A41 grown as planktonic cell assessed as paradoxical growth after 48 hrs by XTT reduction assay; type: functional, organism-based; how it was run: as §5
Candida tropicalis [22] = test: Effect on morphology in Candida tropicalis grown as planktonic cells assessed as rounding and clumping at 8 ug/ml after 48 hrs; type: functional, organism-based
How it was run: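 Clinical isolates were tested by CLSI M27-A2 broth microdilution with caspofungin dissolved in sterile water. After 48 h incubation, cells were taken from drug-containing and drug-free control wells. They were examined by light microscopy at ×400 for hyphae or pseudohyphae, rounding or clumping, and enlarged globose cells.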

Candida parapsilosis [23] = test: Antimicrobial activity against Candida parapsilosis BR-A25 grown as biofilm after 48 hrs by XTT reduction assay; type: functional; conditions: Lodderomyces parapsilosis; how it was run: as §4
Candida metapsilosis [24] = test: Antimicrobial activity against Candida metapsilosis BR-A44 grown as planktonic cell assessed as paradoxical growth after 48 hrs by XTT reduction assay; type: functional, organism-based; how it was run: as §5
Candida parapsilosis [25] = test: Antimicrobial activity against Candida parapsilosis BR-A31 grown as biofilm assessed as concentration producing paradoxical growth after 48 hrs by XTT reduction assay; type: functional; how it was run: as §2

For `CC[C@H](C)C[C@H](C)CCCCCCCCC(=O)N[C@H]1C[C@@H](O)[C@@H](NCCN)NC(=O)[C@@H]2[C@@H](O)CCN2C(=O)[C@H]([C@H](O)CCN)NC(=O)[C@H]([C@H](O)[C@@H](O)c2ccc(O)cc2)NC(=O)[C@@H]2C[C@@H](O)CN2C(=O)[C@H]([C@@H](C)O)NC1=O` [CASPOFUNGIN], the Activity (Candida metapsilosis [1]) was “Active”, the MIC (Candida tropicalis [2]) was 128 µg/mL (≈ 117 µM) and the Activity (Candida parapsilosis [3]) was “inactive”. The MIC (Candida parapsilosis [4]) was 2 µg/mL (≈ 1.83 µM), the Activity (Candida orthopsilosis [5]) was “inactive” and the MIC (Candida metapsilosis [6]) was 2 µg/mL (≈ 1.83 µM). The Activity (Candida orthopsilosis [7]) was “Active”, the Activity (Candida albicans [8]) was “Active” and the Activity (Candida tropicalis [9]) was 8 µg/mL. It also gave an MIC (Candida orthopsilosis [10]) of 2 µg/mL (≈ 1.83 µM), an MIC (Candida albicans [11]) of 0.5 µg/mL (≈ 0.457 µM) and an MIC (Candida albicans [12]) of 2 µg/mL (≈ 1.83 µM). The MIC (Candida parapsilosis [13]) was 2 µg/mL (≈ 1.83 µM), the MIC (Candida tropicalis [14]) was 256 µg/mL (≈ 234 µM) and the Activity (Candida parapsilosis [15]) was “Active”. For the same compound, the Activity (Candida albicans [16]) was 16 µg/mL, the MIC (Candida parapsilosis [17]) was 2 µg/mL (≈ 1.83 µM) and the MIC (Candida orthopsilosis [18]) was 2 µg/mL (≈ 1.83 µM). The MIC (Candida metapsilosis [19]) was 2 µg/mL (≈ 1.83 µM), the Activity (Candida metapsilosis [20]) was “inactive” and the Activity (Candida metapsilosis [21]) was “inactive”. The Activity (Candida tropicalis [22]) was “Active”, the MIC (Candida parapsilosis [23]) was 2 µg/mL (≈ 1.83 µM) and the Activity (Candida metapsilosis [24]) was “inactive”. It also gave an Activity (Candida parapsilosis [25]) of 32 µg/mL.
